According to ChEMBL document CHEMBL1125607, “Novel gonadotropin-releasing hormone antagonists: peptides incorporating modified N omega-cyanoguanidino moieties” (J Med Chem, 1991):
Converted amounts (≈) assume the structure as drawn. The source made the active and inactive calls. The rule behind the calls is not given here. Where a SMILES comes first, the peptide text is derived from it. [ ]: non-standard residue; d: D form. The star is where a group is joined. Triazol3yl(1,2,4-5-NH2) = Nc1nc(*)n[nH]1; dPhe(4-Cl) = N[C@H](Cc1ccc(Cl)cc1)C(=O)O; d2Nal = N[C@H](Cc1ccc2ccccc2c1)C(=O)O; Lys(iPr) = CC(C)NCCCC[C@H](N)C(=O)O; d3Pal = N[C@H](Cc1cccnc1)C(=O)O; Nicotinoyl = O=C(c1cccnc1)*

Key:
[1] = biological target: Gonadotropin-releasing hormone receptor (Rattus norvegicus) (UniProt P30969); test: Antagonist potency at GnRH receptor relative to a standard ([Ac-delta3Pro, DFpa2, DTrp3,6]GnRH).
[2] = biological target: T1, Gonadotropin-releasing hormone receptor (Rattus norvegicus, UniProt P30969); test: In vitro binding affinity of Gonadotropin-releasing hormone antagonist was measured in rat pituitary cell membranes; design: species or system Pituitary gland cell, Membrane
T1 sequence (P30969 whole entry): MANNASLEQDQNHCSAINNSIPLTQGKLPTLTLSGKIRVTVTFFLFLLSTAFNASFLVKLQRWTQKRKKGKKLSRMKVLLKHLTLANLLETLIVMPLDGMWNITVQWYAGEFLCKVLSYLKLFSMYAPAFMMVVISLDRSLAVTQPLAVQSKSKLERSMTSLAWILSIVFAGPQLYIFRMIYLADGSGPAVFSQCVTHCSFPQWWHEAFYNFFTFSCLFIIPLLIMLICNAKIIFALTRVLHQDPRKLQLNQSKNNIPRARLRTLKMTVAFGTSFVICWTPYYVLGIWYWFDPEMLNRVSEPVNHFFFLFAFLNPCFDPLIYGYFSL
Method in brief: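 Displacement binding on pituitary cell membranes with [DAla6,NMe-Leu7,Pro9-NHEt]GnRH as standard; analogue KD values calculated from potencies relative to that standard derived from displacement data.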

Rattus norvegicus [3] = test: Potency (1 mg/rat) using anti-ovulatory assay, expressed as rat ovulating/total number of treated rats measured after sc administration; 5/5; assay type: functional, organism-based
Rattus norvegicus [4] = test: Potency (2.5 mg/rat) using anti-ovulatory assay, expressed as rat ovulating/total number of treated rats measured after sc administration; 2/8; assay type: functional, organism-based
Rattus norvegicus [5] = test: Potency (2 mg/rat) using anti-ovulatory assay, expressed as rat ovulating/total number of treated rats measured after sc administration; 1/10; assay type: functional, organism-based
Rattus norvegicus [6] = species on record: Rattus norvegicus; test: In vitro histamine release by rat mast cells.; settings: read-out: ED50 (the source's name)
Rattus norvegicus [7] = test: Potency (5 mg/rat) using anti-ovulatory assay, expressed as rat ovulating/total number of treated rats measured after sc administration; 14/20; assay type: functional, organism-based
Rattus norvegicus [8] = test: Potency (0.5 mg/rat) using anti-ovulatory assay, expressed as rat ovulating/total number of treated rats measured after sc administration; 8/18; assay type: functional, organism-based
Rattus norvegicus [9] = test: Potency (1 mg/rat) using anti-ovulatory assay, expressed as rat ovulating/total number of treated rats measured after sc administration; 1/17; assay type: functional, organism-based
Rattus norvegicus [10] = test: Potency (2 mg/rat) using anti-ovulatory assay, expressed as rat ovulating/total number of treated rats measured after sc administration; 2/10; assay type: functional, organism-based
Rattus norvegicus [11] = test: Potency (2.5 mg/rat) using anti-ovulatory assay, expressed as rat ovulating/total number of treated rats measured after sc administration; 0/7; assay type: functional, organism-based
Rattus norvegicus [12] = test: Potency (1.0 mg/rat) using anti-ovulatory assay, expressed as rat ovulating/total number of treated rats measured after sc administration; 5/5; assay type: functional, organism-based
Rattus norvegicus [13] = test: Potency (1 mg/rat) using anti-ovulatory assay, expressed as rat ovulating/total number of treated rats measured after sc administration; 2/8; assay type: functional, organism-based
Rattus norvegicus [14] = test: Potency (0.5 mg/rat) using anti-ovulatory assay, expressed as rat ovulating/total number of treated rats measured after sc administration; 6/6; assay type: functional, organism-based

## CCCCCC/N=C(\NC#N)NCCCC[C@H](NC(=O)[C@H](CO)NC(=O)[C@H](Cc1c[nH]c2ccccc12)NC(=O)[C@H](Cc1c[nH]cn1)NC(=O)[C@@H]1CCC(=O)N1)C(=O)N[C@H](CCCCN/C(=N/CCCCCC)NC#N)C(=O)N[C@@H](CC(C)C)C(=O)N[C@@H](CCCCNC(C)C)C(=O)N1CCC[C@H]1C(=O)N[C@H](C)C(N)=O
[1]
  Relative potency: 0.14
[2]
  Kd: 3.3 nM
Rattus norvegicus [3]
  Activity: inactive
Rattus norvegicus [4]
  Activity: Weak activity

## CC(C)C[C@H](NC(=O)[C@@H](CCCCNc1n[nH]c(N)n1)NC(=O)[C@H](CCCCNc1n[nH]c(N)n1)NC(=O)[C@H](CO)NC(=O)[C@H](Cc1c[nH]c2ccccc12)NC(=O)[C@H](Cc1c[nH]cn1)NC(=O)[C@@H]1CCC(=O)N1)C(=O)N[C@@H](CCCCNC(C)C)C(=O)N1CCC[C@H]1C(=O)N[C@H](C)C(N)=O
[1]
  Relative potency: 0.23
Rattus norvegicus [5]
  Activity: Active

## CC(=O)N[C@H](Cc1ccc2ccccc2c1)C(=O)N[C@H](Cc1ccc(F)cc1)C(=O)N[C@H](Cc1c[nH]c2ccccc12)C(=O)N[C@@H](CO)C(=O)N[C@@H](Cc1ccc(O)cc1)C(=O)N[C@H](CCCN=C(N)N)C(=O)N[C@@H](CC(C)C)C(=O)N[C@@H](CCCN=C(N)N)C(=O)N1CCC[C@H]1C(=O)NCC(N)=O (HELM PEPTIDE1{[ac].[O=C([C@@H](Cc1ccc2ccccc2c1)N[*:1])[*:2]].[O=C([C@@H](Cc1ccc(F)cc1)N[*:1])[*:2]].[dW].S.Y.[dR].L.R.P.G.[am]}$$$$V2.0)
Rattus norvegicus [6]
  EC50: 0.17 µg/mL (≈ 0.118 µM)

## CCCC/N=C(\NC#N)NCCCC[C@H](NC(=O)[C@H](CC(C)C)NC(=O)[C@@H](CCCCNC(=O)c1cccnc1)NC(=O)[C@H](CCCCNC(=O)c1cccnc1)NC(=O)[C@H](CO)NC(=O)[C@H](Cc1c[nH]c2ccccc12)NC(=O)[C@H](Cc1c[nH]cn1)NC(=O)[C@@H]1CCC(=O)N1)C(=O)N1CCC[C@H]1C(=O)N[C@H](C)C(N)=O
Rattus norvegicus [7]
  Activity: Weak activity
[1]
  Relative potency: 0.3
[2]
  Kd: 0.45 nM

## CC(C)C[C@H](NC(=O)[C@@H](CCCCNC(=NC#N)NCc1ccccn1)NC(=O)[C@H](CCCCNC(=NC#N)NCc1ccccn1)NC(=O)[C@H](CO)NC(=O)[C@H](Cc1c[nH]c2ccccc12)NC(=O)[C@H](Cc1cnc[nH]1)NC(=O)[C@@H]1CCC(=O)N1)C(=O)N[C@@H](CCCCNC(C)C)C(=O)N1CCC[C@H]1C(=O)N[C@H](C)C(N)=O
[2]
  Kd: 0.27 nM

## CC(=O)N[C@H](Cc1ccc2ccccc2c1)C(=O)N[C@H](Cc1ccc(Cl)cc1)C(=O)N[C@H](Cc1cccnc1)C(=O)N[C@@H](CO)C(=O)N[C@@H](CCCCNC(=O)c1cccnc1)C(=O)N[C@H](CCCCNC(=O)c1cccnc1)C(=O)N[C@@H](CC(C)C)C(=O)N[C@@H](CCCCNC(C)C)C(=O)N1CCC[C@H]1C(=O)N[C@H](C)C(N)=O (Ac-[d2Nal][dPhe(4-Cl)][d3Pal]SK(Nicotinoyl)[dK](Nicotinoyl)L[Lys(iPr)]P[dA]-NH2)
Rattus norvegicus [6]
  EC50: > 300 µg/mL

## CC(C)C[C@H](NC(=O)[C@@H](Cc1ccc(Nc2n[nH]c(N)n2)cc1)NC(=O)[C@H](Cc1ccc(Nc2n[nH]c(N)n2)cc1)NC(=O)[C@H](CO)NC(=O)[C@H](Cc1c[nH]c2ccccc12)NC(=O)[C@H](Cc1c[nH]cn1)NC(=O)[C@@H]1CCC(=O)N1)C(=O)N[C@@H](CCCCNC(C)C)C(=O)N1CCC[C@H]1C(=O)N[C@H](C)C(N)=O
[1]
  Relative potency: 1.3
Rattus norvegicus [8]
  Activity: Weak activity
Rattus norvegicus [9]
  Activity: Active
Rattus norvegicus [6]
  EC50: 50 µg/mL (≈ 33.8 µM)

## CC(C)C[C@H](NC(=O)[C@@H](CCCCNc1n[nH]c(N)n1)NC(=O)[C@H](Cc1ccc(O)cc1)NC(=O)[C@H](CO)NC(=O)[C@@H](CCCCNc1n[nH]c(N)n1)NC(=O)[C@H](Cc1c[nH]cn1)NC(=O)[C@@H]1CCC(=O)N1)C(=O)N[C@@H](CCCCNC(C)C)C(=O)N1CCC[C@H]1C(=O)N[C@H](C)C(N)=O
Rattus norvegicus [6]
  EC50: > 150 µg/mL

## C/N=C(\NC#N)NCCCC[C@@H](NC(=O)[C@H](CCCCN/C(=N\C)NC#N)NC(=O)[C@H](CO)NC(=O)[C@H](Cc1c[nH]c2ccccc12)NC(=O)[C@H](Cc1c[nH]cn1)NC(=O)[C@@H]1CCC(=O)N1)C(=O)N[C@@H](CC(C)C)C(=O)N[C@@H](CCCCNC(C)C)C(=O)N1CCC[C@H]1C(=O)N[C@H](C)C(N)=O
[2]
  Kd: 0.24 nM
Rattus norvegicus [10]
  Activity: Active

## CCCC/N=C(\NC#N)NCCCC[C@@H](NC(=O)[C@H](Cc1c[nH]cn1)NC(=O)[C@@H]1CCC(=O)N1)C(=O)N[C@@H](CO)C(=O)N[C@@H](Cc1ccc(O)cc1)C(=O)N[C@H](CCCCN/C(=N/CCCC)NC#N)C(=O)N[C@@H](CC(C)C)C(=O)N[C@@H](CCCCNC(C)C)C(=O)N1CCC[C@H]1C(=O)N[C@H](C)C(N)=O
Rattus norvegicus [6]
  EC50: 50 µg/mL (≈ 34 µM)

## CC(C)C[C@H](NC(=O)[C@@H](Cc1cccnc1)NC(=O)[C@H](Cc1ccc(O)cc1)NC(=O)[C@H](CO)NC(=O)[C@@H](Cc1cccnc1)NC(=O)[C@H](Cc1cnc[nH]1)NC(=O)[C@@H]1CCC(=O)N1)C(=O)N[C@@H](CCCCNC(C)C)C(=O)N1CCC[C@H]1C(=O)N[C@H](C)C(N)=O
[2]
  Kd: 0.08 nM

## CC(C)C[C@H](NC(=O)[C@@H](CCCN=C(N)N)NC(=O)[C@H](Cc1ccc(O)cc1)NC(=O)[C@H](CO)NC(=O)[C@@H](Cc1cccnc1)NC(=O)[C@H](Cc1c[nH]cn1)NC(=O)[C@@H]1CCC(=O)N1)C(=O)N[C@@H](CCCCNc1n[nH]c(N)n1)C(=O)N1CCC[C@H]1C(=O)N[C@H](C)C(N)=O
Rattus norvegicus [6]
  EC50: 19 µg/mL (≈ 14.5 µM)

## CC(C)C[C@H](NC(=O)[C@@H](CCCNC(=N)N)NC(=O)[C@H](Cc1ccc(O)cc1)NC(=O)[C@H](CO)NC(=O)[C@@H](CCCCNc1nnc(N)[nH]1)NC(=O)[C@H](Cc1cnc[nH]1)NC(=O)[C@@H]1CCC(=O)N1)C(=O)N[C@@H](CCCCNC(C)C)C(=O)N1CCC[C@H]1C(=O)N[C@H](C)C(N)=O
[2]
  Kd: 0.27 nM

## CC(C)C[C@H](NC(=O)[C@@H](CCCNc1n[nH]c(N)n1)NC(=O)[C@H](CCCNc1n[nH]c(N)n1)NC(=O)[C@H](CO)NC(=O)[C@H](Cc1c[nH]c2ccccc12)NC(=O)[C@H](Cc1c[nH]cn1)NC(=O)[C@@H]1CCC(=O)N1)C(=O)N[C@@H](CCCCNC(C)C)C(=O)N1CCC[C@H]1C(=O)N[C@H](C)C(N)=O
[1]
  Relative potency: 0.2
Rattus norvegicus [5]
  Activity: Active
[2]
  Kd: 0.21 nM
Rattus norvegicus [6]
  EC50: 158 µg/mL (≈ 114 µM)

## CCCCNC(=NC#N)NCCCC[C@@H](NC(=O)[C@H](Cc1ccc(O)cc1)NC(=O)[C@H](CO)NC(=O)[C@@H](Cc1cccnc1)NC(=O)[C@H](Cc1cnc[nH]1)NC(=O)[C@@H]1CCC(=O)N1)C(=O)N[C@@H](CC(C)C)C(=O)N[C@@H](CCCNC(=N)N)C(=O)N1CCC[C@H]1C(=O)N[C@H](C)C(N)=O
[2]
  Kd: 1.7 nM

## CCCC/N=C(\NC#N)NCCC[C@@H](NC(=O)[C@H](Cc1c[nH]cn1)NC(=O)[C@@H]1CCC(=O)N1)C(=O)N[C@@H](CO)C(=O)N[C@@H](Cc1ccc(O)cc1)C(=O)N[C@H](Cc1cccnc1)C(=O)N[C@@H](CC(C)C)C(=O)N[C@@H](CCCCNC(C)C)C(=O)N1CCC[C@H]1C(=O)N[C@H](C)C(N)=O
[1]
  Relative potency: 1.6
Rattus norvegicus [11]
  Activity: Active
Rattus norvegicus [12]
  Activity: inactive

## CC(C)C[C@H](NC(=O)[C@@H](CCCCNC(=NC#N)NC1CCCCC1)NC(=O)[C@H](CCCCNC(=NC#N)NC1CCCCC1)NC(=O)[C@H](CO)NC(=O)[C@H](Cc1c[nH]c2ccccc12)NC(=O)[C@H](Cc1cnc[nH]1)NC(=O)[C@@H]1CCC(=O)N1)C(=O)N[C@@H](CCCCNC(C)C)C(=O)N1CCC[C@H]1C(=O)N[C@H](C)C(N)=O
[2]
  Kd: 1.2 nM

## CC(C)C[C@H](NC(=O)[C@@H](CCCC/N=C(/NC#N)NC(C)C)NC(=O)[C@H](CCCC/N=C(/NC#N)NC(C)C)NC(=O)[C@H](CO)NC(=O)[C@H](Cc1c[nH]c2ccccc12)NC(=O)[C@H](Cc1c[nH]cn1)NC(=O)[C@@H]1CCC(=O)N1)C(=O)N[C@@H](CCCCNC(C)C)C(=O)N1CCC[C@H]1C(=O)N[C@H](C)C(N)=O
[1]
  Relative potency: 0.3
[2]
  Kd: 0.32 nM
Rattus norvegicus [13]
  Activity: Active
Rattus norvegicus [14]
  Activity: inactive

## CC(=O)N[C@H](Cc1ccc2ccccc2c1)C(=O)N[C@H](Cc1ccc(Cl)cc1)C(=O)N[C@H](Cc1cccnc1)C(=O)N[C@@H](CO)C(=O)N[C@@H](CCCCNc1n[nH]c(N)n1)C(=O)N[C@H](CCCCNc1n[nH]c(N)n1)C(=O)N[C@@H](CC(C)C)C(=O)N[C@@H](CCCCNC(C)C)C(=O)N1CCC[C@H]1C(=O)N[C@H](C)C(N)=O (Ac-[d2Nal][dPhe(4-Cl)][d3Pal]SK(Triazol3yl(1,2,4-5-NH2))[dK](Triazol3yl(1,2,4-5-NH2))L[Lys(iPr)]P[dA]-NH2)
[2]
  Kd: 0.48 nM
